Activity calls are given as the source filed them. No cut-off for these calls is given here.

Broadly, the IC50 is the concentration needed to halve the response being measured.

Assay [1] concerns the target Amyloid-beta precursor protein (Homo sapiens) (UniProt P05067). The assay is described as follows: Neuroprotective activity against amyloid beta (25 to 35)-induced cell death in human SH-SY5Y cells assessed as cell viability at 0.4 uM after 24 hrs by MTT assay relative to control. Format: functional, cell-based.
For assay [2] the target is unchanged. The assay is described as follows: Neuroprotective activity against amyloid beta (25 to 35)-induced cell death in human SH-SY5Y cells assessed as cell viability at 0.08 uM after 24 hrs by MTT assay relative to control. Format: functional, cell-based. On the technique in general: Formazan colour is commonly taken as a measure of viable cells.
For assay [3] the target is unchanged. The assay is described as follows: Neuroprotective activity against amyloid beta (25 to 35)-induced cell death in human SH-SY5Y cells assessed as cell viability at 10 uM after 24 hrs by MTT assay relative to control. Format: functional, cell-based.
For assay [4] the target is unchanged. The experiment in a line: Neuroprotective activity against amyloid beta (25 to 35)-induced cell death in human SH-SY5Y cells assessed as cell viability at 2 uM after 24 hrs by MTT assay relative to control. It counts as functional, cell-based.
A short description of assay [5]: Antioxidant activity assessed as reduction of TPTZ-Fe3+ to TPTZ-Fe2+ at 0.15 to 1.5 mM after 5 mins by FRAP assay. Format: functional.
Assay [6] is described as follows: Antioxidant activity assessed as reduction of TPTZ-Fe3+ to TPTZ-Fe2+ after 5 mins by FRAP assay. It counts as functional. Summed up: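 Working reagent prepared fresh from TPTZ solution, TPTZ diluent and detective buffer (1:10:1 v/v), prewarmed to 37 °C. Samples at 0.15–1.5 mM (5 μL) mixed with 180 μL reagent and held 5 min at 37 °C, then A593 read. Activity expressed as FeSO4 equivalents from a FeSO4 standard curve (0.15–5.00 mM).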

In assay [7] the test system is Radical scavenging activity. The experiment in a line: Antioxidant activity assessed as 300 uM DPPH free radical scavenging activity under dark condition after 30 mins by microplate reader analysis. Format: functional. An outline of the steps:
(§1)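 Compounds at final 6.25, 12.5, 25, 50, 75 and 100 μM mixed with DPPH (final 150 or 300 μM) in EtOH containing 5% DMSO; EtOH/5% DMSO control. A517 read at steady state after 30 min at room temperature in the dark. Triplicate tests averaged.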

Assay [8] deals with Radical scavenging activity. The assay is described as follows: Antioxidant activity assessed as 150 uM DPPH free radical scavenging activity under dark condition after 30 mins by microplate reader analysis. Format: functional. An outline of the steps: as §1

Sequence of Amyloid-beta precursor protein (Homo sapiens) (P05067 whole entry): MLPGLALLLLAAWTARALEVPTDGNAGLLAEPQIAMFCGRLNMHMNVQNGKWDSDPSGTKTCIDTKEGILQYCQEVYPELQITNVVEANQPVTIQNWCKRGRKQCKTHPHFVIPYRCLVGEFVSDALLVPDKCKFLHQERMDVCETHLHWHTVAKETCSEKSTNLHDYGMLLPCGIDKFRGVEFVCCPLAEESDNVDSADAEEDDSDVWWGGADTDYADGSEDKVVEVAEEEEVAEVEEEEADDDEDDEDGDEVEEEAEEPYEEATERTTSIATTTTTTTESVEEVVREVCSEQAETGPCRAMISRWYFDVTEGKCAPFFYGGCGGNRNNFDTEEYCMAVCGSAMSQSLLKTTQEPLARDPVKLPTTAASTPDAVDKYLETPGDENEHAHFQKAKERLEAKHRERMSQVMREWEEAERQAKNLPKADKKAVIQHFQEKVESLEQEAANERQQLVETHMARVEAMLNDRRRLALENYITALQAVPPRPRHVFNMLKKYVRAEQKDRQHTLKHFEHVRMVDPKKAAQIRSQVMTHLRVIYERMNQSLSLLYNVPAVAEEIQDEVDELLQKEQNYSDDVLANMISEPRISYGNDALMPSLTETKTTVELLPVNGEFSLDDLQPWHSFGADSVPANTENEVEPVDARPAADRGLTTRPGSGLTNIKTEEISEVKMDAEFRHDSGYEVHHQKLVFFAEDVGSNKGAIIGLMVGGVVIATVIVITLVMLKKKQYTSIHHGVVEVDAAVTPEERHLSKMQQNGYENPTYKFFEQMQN

As to `COc1ccc(C(=O)O[C@@H](c2ccc3c(c2)OCO3)[C@H](C)C(C)=O)cc1OC`, the Activity stood at 65.4% in assay [1], 58.3% in assay [2], 66.8% in assay [3] and 68.9% in assay [4]. Moreover, the result in assay [5] was inactive.

As to `Cc1c(C)c2c(c(C)c1O)CCC(C)(C(=O)O)O2` (stereo unspecified), in assay [5], the result was Active.

`COc1ccc([C@H](OC(=O)c2ccc3c(c2)OCO3)[C@H](C)C(C)=O)cc1OC`: the outcome in assay [5] was inactive.

Turning to `COc1cc([C@H]2O[C@H](c3ccc4c(c3)OCO4)[C@@H](C)[C@H]2C)ccc1O`, the Activity result in assay [6] was “Dose-dependent effect”. For the same compound, the IC50 in assay [7] came to 44.5 µM; in assay [8], 23.3 µM.

Turning to `O=C1O[C@H]([C@@H](O)CO)C(O)=C1O` [ASCORBIC ACID], the Activity in assay [1] stood at 55.6%; in assay [2], 54.1%; in assay [3], 58%; in assay [4], 58.5%. In addition, the IC50 in assay [7] is 59.3 µM; in assay [8], 24.7 µM.

Take `COc1ccc(C[C@@H](C)[C@@H](C)Cc2ccc3c(c2)OCO3)cc1OC`: the Activity in assay [1] came out at 62.2%; in assay [2] it was 58.1%; in assay [3] it was 61.9%; in assay [4], 61.1%. The result in assay [5] was inactive.

Take VITAMIN E: the IC50 in assay [7] amounted to 62.1 µM; in assay [8], 26.9 µM.

With `OC[C@H](Cc1ccc2c(c1)OCO2)[C@H](CO[C@@H]1O[C@H](CO[C@@H]2O[C@@H](CO)[C@H](O)[C@H]2O)[C@@H](O)[C@H](O)[C@H]1O)Cc1ccc2c(c1)OCO2`, the Activity in assay [1] stood at 59.2%; in assay [2], 58%; in assay [3], 58.3%; in assay [4] it was 62%. The outcome in assay [5] was inactive.

`OC[C@H](Cc1ccc2c(c1)OCO2)[C@H](CO[C@@H]1O[C@H](CO)[C@@H](O)[C@H](O)[C@H]1O)Cc1ccc2c(c1)OCO2`: the Activity was 64% in assay [1], 65% in assay [2], 65.2% in assay [3] and 63.1% in assay [4]. In assay [5], the result was inactive.

Turning to `COc1cc([C@H]2c3cc4c(cc3C[C@@H](C)[C@@H]2C)OCO4)ccc1O`, the Activity was 59.9% in assay [1]; 57.7% in assay [2]; 60.5% in assay [3]; 60.5% in assay [4]; “Dose-dependent effect” in assay [6]. In addition, the IC50 in assay [7] is 360 µM; in assay [8], 181 µM.

Take `COc1cc(C[C@@H](C)[C@@H](C)Cc2ccc(O)c(OC)c2)ccc1O` [MESODIHYDROGUAIARETIC ACID]: the Activity was 63.8% in assay [1]; 62.2% in assay [2]; 68.3% in assay [3]; 69.2% in assay [4]; “Dose-dependent effect” in assay [6]. Moreover, the IC50 turned out to be 34.6 µM in assay [7] and 15.7 µM in assay [8].

In the case of `COc1cc(C[C@H](C)[C@H](C)Cc2ccc3c(c2)OCO3)ccc1O` [AUSTROBAILIGNAN 6], the Activity in assay [1] is 61.5%; in assay [2], 57%; in assay [3] it was 64.4%; in assay [4], 61.8%; in assay [6], “Dose-dependent effect”. Besides, the IC50 is 75.1 µM in assay [7] and 33.2 µM in assay [8].

As to `COc1ccc([C@H]2O[C@H](c3ccc4c(c3)OCO4)[C@@H](C)[C@H]2C)cc1OC`, the Activity was determined as 58.1% in assay [1], 58.2% in assay [2], 60.4% in assay [3] and 58.6% in assay [4]. Moreover, the result in assay [5] was inactive.

For the compound `COc1ccc([C@H]2c3cc4c(cc3C[C@@H](C)[C@@H]2C)OCO4)cc1OC`, the Activity in assay [1] was determined as 58.2%; in assay [2], 57.4%; in assay [3], 58.7%; in assay [4], 59.8%. In addition, the result in assay [5] was inactive.

Turning to `COc1cc([C@@H]2c3cc(OC)c(O)cc3C=C(C)[C@H]2C)ccc1O`, the Activity in assay [1] was 60.7%; in assay [2] it was 58.6%; in assay [3] it was 65.2%; in assay [4], 62.1%; in assay [6], “Dose-dependent effect”. Besides, the values for the IC50 in assay [7] and in assay [8] were 83.4 µM and 37.5 µM, respectively.

These data come from ChEMBL document CHEMBL3286204, “Lignans from the fruit of Schisandra glaucescens with antioxidant and neuroprotective properties” (J Nat Prod, 2014).
